We go through one compound from ChEMBL document CHEMBL3860044, “The Rational Design, Synthesis, and Antimicrobial Properties of Thiophene Derivatives That Inhibit Bacterial Histidine Kinases” (J Med Chem, 2016).

SMILES strings stand for the structures.

In general, IC50 refers to the midpoint of a concentration-inhibition curve.

The nature of this assay: Inhibition of Bacillus subtilis JH642 Hexa-his-tagged ResE cytoplasmic domain (203 to 589 residues) autophosphorylation expressed in Escherichia coli BL21(DE3) preincubated for 5 mins followed by [gamma-32P] ATP addition measured after 8 to 60 mins by SDS-PAGE based phosphor imaging method. Further details: species or system Bacillus subtilis subsp. subtilis str. JH642. A digest of the protocol: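 His6-ResE purified by Ni-NTA after IPTG induction (1 mM, 16 °C). For IC50: 0.5 µM kinase in Epps pH 8.5, MgCl2, EDTA, glycerol buffer; compound 0–800 µM (two-fold steps), DMSO held constant, 5 min before ATP at 2.5 µM final, cold:hot ratio 1:10. Stopped with SDS loading buffer after 8 min; SDS-PAGE, phosphorimaging, densitometry.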

The compound `O=[N+]([O-])c1ccc(-c2ccccc2O)s1` yielded a 50% inhibitory concentration (IC50) of 124 µM.
